Test results from publication PMC4028150 (Chembiochem : a European journal of chemical biology, 2013).
Where a SMILES comes first, the peptide text is derived from it. Where no end group is shown, it is not given here.

Legend:
[1] = target: SCF^Fbx4 (Fbx4-dependent TRF1 ubiquitination) (UniProt P54274); assay: In vitro TRF1 ubiquitination assay; type: biochemical; conditions: versus wild-type peptide (IC50 = 205.9 µM)
Summary of the method: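 TRF1ΔMyb (E. coli; Ni-NTA, tag cleaved, gel filtration, Mono-Q/Mono-S) was prelabelled with GST-cyclin B/Cdk1 in 50 mM Tris pH 8.0, 10 mM MgCl2, 10 mM ATP and 2 µCi [γ-33P]ATP for 1 hr, then kinase-depleted on glutathione resin. It was incubated with E1, UbcH5a, SCFFbx4, ubiquitin, methylated ubiquitin, energy-regenerating system and increasing peptide at 30°C for 2.5 hrs. SDS-PAGE and phosphorimaging followed. IC50 came from loss of polyubiquitination.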

[2] = test system: SCF^Skp2 (p27 ubiquitination); assay: In vitro p27 ubiquitination assay; type: biochemical; conditions: E1, hCdc34 (E2), Cks1, p27 phosphorylated by cyclin E-Cdk2, SCF^Skp2; 2 hrs, 30°C; Figure S3
[3] = target: T1, TRF1_(TRFH) (residues 58-268) (UniProt P54274 58-268); assay: fluorescence polarisation
T1 sequence (looked up): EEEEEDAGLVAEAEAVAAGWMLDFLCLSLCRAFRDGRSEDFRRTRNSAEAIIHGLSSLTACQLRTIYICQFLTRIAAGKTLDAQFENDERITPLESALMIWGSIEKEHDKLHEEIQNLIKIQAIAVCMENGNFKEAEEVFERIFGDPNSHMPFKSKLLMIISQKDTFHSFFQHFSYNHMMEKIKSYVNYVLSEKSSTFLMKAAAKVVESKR

Molecule	decrease of IC50 compared to wild-type peptide [1]	effect on the ubiquitination of p27 [2]	Kd [3]
CC[C@H](C)[C@H](NC(=O)[C@@H]1CCCN1C(=O)[C@@H](N)CCSC)C(=O)N[C@@H](Cc1ccccc1)C(=O)N[C@@H](Cc1c[nH]c2ccccc12)C(=O)N[C@@H](CCCCN)C(=O)N[C@@H](Cc1ccccc1)C(=O)N[C@@H](Cc1c[nH]cn1)C(=O)N[C@@H](CCCNC(=N)N)C(=O)N[C@@H](CCSC)C(=O)N[C@@H](CO)C(=O)N[C@@H](CCCCN)C(=O)N[C@@H](CCSC)C(=O)NCC(=O)N[C@H](C(=O)NCC(N)=O)[C@@H](C)O [Design 1] (H-MPIFWKFHRMSKMGTG-NH2)	more than 6 fold	no effect	
MPCFYLAHEL-NH2 (also: 7-hydroxycoumarin-3-carboxylic acid label, position not given here) [Wild-Type peptide (Fbx4 residues 339-348)]			41.8 µM
MPIFWKFHRMSKMGTG-NH2 (designed binder, also: 7-hydroxycoumarin-3-carboxylic acid label, position not given here) [Design 1]			23.3 µM
MPIAWKFHRMSKMGTG-NH2 (designed binder, also: 7-hydroxycoumarin-3-carboxylic acid label, position not given here) [Design 2]			47.8 µM
MPIFWKAHRMSKMGTG-NH2 (designed binder, also: 7-hydroxycoumarin-3-carboxylic acid label, position not given here) [Design 3]			17.3 µM
SMTWRGKPAHMIFGKM-NH2 (also: 7-hydroxycoumarin-3-carboxylic acid label, position not given here) [Control 1]			> 250 µM
KKMDVCGGLSD-NH2 (also: 7-hydroxycoumarin-3-carboxylic acid label, position not given here) [Control 2]			> 10000 µM
